We go through 2 molecules from ChEMBL document CHEMBL4118097, “Selective Inhibitors of Dual Leucine Zipper Kinase (DLK, MAP3K12) with Activity in a Model of Alzheimer's Disease” (J Med Chem, 2017).

The target in test [1] is T1, Mitogen-activated protein kinase kinase kinase 12 (Homo sapiens, UniProt Q12852).
T1 sequence (Q12852 whole entry): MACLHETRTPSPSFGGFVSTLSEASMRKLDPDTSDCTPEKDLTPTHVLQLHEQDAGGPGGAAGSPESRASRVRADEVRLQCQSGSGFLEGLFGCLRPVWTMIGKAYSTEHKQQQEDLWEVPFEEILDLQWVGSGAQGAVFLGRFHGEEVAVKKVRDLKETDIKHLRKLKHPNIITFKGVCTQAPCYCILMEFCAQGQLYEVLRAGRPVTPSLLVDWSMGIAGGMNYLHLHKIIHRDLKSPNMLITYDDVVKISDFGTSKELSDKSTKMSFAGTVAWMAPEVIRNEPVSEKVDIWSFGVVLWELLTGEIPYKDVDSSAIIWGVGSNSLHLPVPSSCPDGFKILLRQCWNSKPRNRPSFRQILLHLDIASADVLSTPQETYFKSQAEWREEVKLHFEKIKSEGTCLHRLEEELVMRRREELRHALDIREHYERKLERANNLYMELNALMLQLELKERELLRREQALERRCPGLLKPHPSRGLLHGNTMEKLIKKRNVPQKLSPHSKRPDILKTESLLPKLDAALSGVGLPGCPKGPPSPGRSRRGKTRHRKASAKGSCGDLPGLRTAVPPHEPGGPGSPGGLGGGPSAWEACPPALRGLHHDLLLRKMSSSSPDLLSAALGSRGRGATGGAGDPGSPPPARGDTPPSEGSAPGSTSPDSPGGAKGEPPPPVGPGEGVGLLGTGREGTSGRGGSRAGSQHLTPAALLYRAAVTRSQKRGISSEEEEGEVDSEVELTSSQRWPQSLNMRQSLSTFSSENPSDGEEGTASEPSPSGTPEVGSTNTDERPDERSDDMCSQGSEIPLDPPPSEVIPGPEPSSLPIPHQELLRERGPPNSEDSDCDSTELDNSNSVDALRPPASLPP
The test can be described thus: Binding affinity to full length wild type human DLK (M1 to P859 residues) expressed in mammalian cells by KINOMEscan assay. The format is cell-based. In a few lines: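 Binding measured in an outsourced KINOMEscan profiling service, run alongside the homologous kinase LZK; the value is reported as a dissociation constant (Kd).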

The target of test [2] is Receptor tyrosine-protein kinase erbB-4 (Homo sapiens) (UniProt Q15303). Put plainly: Inhibition of recombinant N-terminal GST-tagged human ErbB4 cytoplasmic domain expressed in baculovirus expression system at 1 uM by FRET assay relative to control. A digest of the protocol: (§1)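 Single-concentration screen at 1 μM in Life Technologies SelectScreen, across a 220-kinase panel. Z′-LYTE format measures phosphorylation of a labeled peptide by FRET. Results are reported as percent inhibition.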
Receptor tyrosine-protein kinase erbB-4 (Homo sapiens), sequence (Q15303 whole entry, the tested form may be a part): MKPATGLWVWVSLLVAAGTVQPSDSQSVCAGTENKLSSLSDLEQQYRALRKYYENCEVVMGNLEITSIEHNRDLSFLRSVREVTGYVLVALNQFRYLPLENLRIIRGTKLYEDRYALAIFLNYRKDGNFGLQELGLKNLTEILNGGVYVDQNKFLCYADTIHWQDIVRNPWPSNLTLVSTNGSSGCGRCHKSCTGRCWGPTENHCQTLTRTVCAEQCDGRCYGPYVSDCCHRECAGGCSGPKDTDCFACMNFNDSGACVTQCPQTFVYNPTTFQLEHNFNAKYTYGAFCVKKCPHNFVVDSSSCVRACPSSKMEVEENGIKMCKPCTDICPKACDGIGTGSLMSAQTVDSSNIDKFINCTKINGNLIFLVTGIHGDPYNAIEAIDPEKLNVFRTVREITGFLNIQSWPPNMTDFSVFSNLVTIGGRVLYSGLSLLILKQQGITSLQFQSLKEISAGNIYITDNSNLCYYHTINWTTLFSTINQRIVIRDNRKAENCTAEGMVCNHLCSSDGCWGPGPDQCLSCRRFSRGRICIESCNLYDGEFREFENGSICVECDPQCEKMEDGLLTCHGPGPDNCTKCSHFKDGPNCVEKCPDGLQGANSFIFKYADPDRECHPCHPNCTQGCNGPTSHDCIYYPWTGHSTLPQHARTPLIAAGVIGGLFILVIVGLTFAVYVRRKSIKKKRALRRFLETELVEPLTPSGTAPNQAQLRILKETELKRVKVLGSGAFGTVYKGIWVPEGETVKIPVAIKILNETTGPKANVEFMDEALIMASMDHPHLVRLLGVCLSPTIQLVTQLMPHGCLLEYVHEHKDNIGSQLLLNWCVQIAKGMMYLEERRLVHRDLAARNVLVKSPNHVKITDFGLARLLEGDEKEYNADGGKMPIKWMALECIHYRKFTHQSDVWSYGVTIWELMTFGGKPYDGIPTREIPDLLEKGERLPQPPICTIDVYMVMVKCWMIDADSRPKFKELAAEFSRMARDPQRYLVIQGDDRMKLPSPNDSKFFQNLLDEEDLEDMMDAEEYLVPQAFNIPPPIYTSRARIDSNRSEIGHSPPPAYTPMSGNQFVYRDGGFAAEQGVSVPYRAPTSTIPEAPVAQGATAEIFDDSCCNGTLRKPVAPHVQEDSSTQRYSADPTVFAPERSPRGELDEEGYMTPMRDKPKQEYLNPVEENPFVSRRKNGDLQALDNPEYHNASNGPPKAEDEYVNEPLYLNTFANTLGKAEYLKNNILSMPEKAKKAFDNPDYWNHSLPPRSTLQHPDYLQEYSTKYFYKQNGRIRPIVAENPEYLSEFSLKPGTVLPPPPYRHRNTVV

Test [3] addresses Mitogen-activated protein kinase kinase kinase 20 (Homo sapiens) (UniProt Q9NYL2). Put plainly: Inhibition of recombinant N-terminal full length GST-tagged human ZAK expressed in baculovirus expression system at 1 uM by FRET assay relative to control. A digest of the protocol:
as §1

In test [4] the target is 5-hydroxytryptamine receptor 2A (Homo sapiens) (UniProt P28223). The test can be described thus: Binding affinity to 5HT2A receptor (unknown origin) receptor at 10 uM relative to control. In a few lines:
(§2)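 Broad radioligand-binding and enzyme screening panel covering 42 targets (biogenic amine and neuropeptide receptors, ion channels, neurotransmitter transporters, acetylcholinesterase). Single test concentration of 10 μM. Results expressed as binding relative to control, with a hit defined as >50% of control.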

The target of test [5] is Death-associated protein kinase 1 (Homo sapiens) (UniProt P53355). Put plainly: Inhibition of recombinant N-terminal GST-tagged human DAPK1 (1 to 363 residues) expressed in baculovirus expression system at 1 uM by FRET assay relative to control. In a few lines:
as §1

Test [6] has as its target Activated CDC42 kinase 1 (Homo sapiens) (UniProt Q07912). Put plainly: Inhibition of recombinant GST-tagged human TNK2 catalytic/cytoplasmic domain (110 to 476 residues) expressed in baculovirus expression system at 1 uM by FRET assay relative to control. In a few lines: (§3)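 Single-point screen at 1 μM compound in a 220-kinase panel run by Life Technologies (SelectScreen). Z′-LYTE format: phosphorylation of a labeled peptide substrate read by FRET. Values are reported as percent inhibition.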

Test [7] has as its target Fibroblast growth factor receptor 3 (Homo sapiens) (UniProt P22607). The test can be described thus: Inhibition of recombinant His-tagged FGFR3 human cytoplasmic domain expressed in baculovirus expression system at 1 uM by FRET assay relative to control. In a few lines: as §3
In test [8] the target is Tyrosine-protein kinase BTK (Homo sapiens) (UniProt Q06187). The test can be described thus: Inhibition of recombinant full length His-tagged human BTK cytoplasmic domain expressed in baculovirus expression system at 1 uM by FRET assay relative to control.
The target of test [9] is Cytoplasmic tyrosine-protein kinase BMX (Homo sapiens) (UniProt P51813). Put plainly: Inhibition of recombinant full length His-tagged human Bmx cytoplasmic domain expressed in Baculovirus expression system at 1 uM by FRET assay relative to control.
Test [10] concerns the target Ribosomal protein S6 kinase alpha-3 (Homo sapiens) (UniProt P51812). The test can be described thus: Inhibition of recombinant full length His-tagged human RSK2 expressed in baculovirus expression system at 1 uM by FRET assay relative to control.
In test [11] the target is Serine/threonine-protein kinase Sgk2 (Homo sapiens) (UniProt Q9HBY8). The test can be described thus: Inhibition of recombinant full length GST-tagged human SGK2 catalytic domain (54 to 427 residues) expressed in baculovirus expression system at 1 uM by FRET assay relative to control. In a few lines: as §1
Test [12] has as its target Protein kinase C delta type (Homo sapiens) (UniProt Q05655). Put plainly: Inhibition of recombinant full length human PKCdelta expressed in baculovirus expression system at 1 uM by FRET assay relative to control.
Test [13] has as its target Substance-P receptor (Homo sapiens) (UniProt P25103). Put plainly: Binding affinity to recombinant human NK1 receptor at 10 uM relative to control. A digest of the protocol: as §2
Test [14] deals with BDNF/NT-3 growth factors receptor (Homo sapiens) (UniProt Q16620). Put plainly: Inhibition of recombinant His-tagged human TrkB cytoplasmic domain expressed in baculovirus expression system at 1 uM by FRET assay relative to control. A digest of the protocol:
as §1

For test [15], the target named is Tyrosine-protein kinase receptor UFO (Homo sapiens) (UniProt P30530). Put plainly: Inhibition of recombinant His-tagged human AXL (473 to end residues) cytoplasmic domain expressed in insect cells at 1 uM by FRET assay relative to control. A digest of the protocol:
as §3

In test [16] the target is Homeodomain-interacting protein kinase 1 (Homo sapiens) (UniProt Q86Z02). Put plainly: Inhibition of recombinant GST-tagged human HIPK1 catalytic domain expressed in baculovirus expression system at 1 uM by FRET relative to control. A digest of the protocol: as §3
Homeodomain-interacting protein kinase 1 (Homo sapiens), sequence (Q86Z02 whole entry, looked up, the tested form may be a part): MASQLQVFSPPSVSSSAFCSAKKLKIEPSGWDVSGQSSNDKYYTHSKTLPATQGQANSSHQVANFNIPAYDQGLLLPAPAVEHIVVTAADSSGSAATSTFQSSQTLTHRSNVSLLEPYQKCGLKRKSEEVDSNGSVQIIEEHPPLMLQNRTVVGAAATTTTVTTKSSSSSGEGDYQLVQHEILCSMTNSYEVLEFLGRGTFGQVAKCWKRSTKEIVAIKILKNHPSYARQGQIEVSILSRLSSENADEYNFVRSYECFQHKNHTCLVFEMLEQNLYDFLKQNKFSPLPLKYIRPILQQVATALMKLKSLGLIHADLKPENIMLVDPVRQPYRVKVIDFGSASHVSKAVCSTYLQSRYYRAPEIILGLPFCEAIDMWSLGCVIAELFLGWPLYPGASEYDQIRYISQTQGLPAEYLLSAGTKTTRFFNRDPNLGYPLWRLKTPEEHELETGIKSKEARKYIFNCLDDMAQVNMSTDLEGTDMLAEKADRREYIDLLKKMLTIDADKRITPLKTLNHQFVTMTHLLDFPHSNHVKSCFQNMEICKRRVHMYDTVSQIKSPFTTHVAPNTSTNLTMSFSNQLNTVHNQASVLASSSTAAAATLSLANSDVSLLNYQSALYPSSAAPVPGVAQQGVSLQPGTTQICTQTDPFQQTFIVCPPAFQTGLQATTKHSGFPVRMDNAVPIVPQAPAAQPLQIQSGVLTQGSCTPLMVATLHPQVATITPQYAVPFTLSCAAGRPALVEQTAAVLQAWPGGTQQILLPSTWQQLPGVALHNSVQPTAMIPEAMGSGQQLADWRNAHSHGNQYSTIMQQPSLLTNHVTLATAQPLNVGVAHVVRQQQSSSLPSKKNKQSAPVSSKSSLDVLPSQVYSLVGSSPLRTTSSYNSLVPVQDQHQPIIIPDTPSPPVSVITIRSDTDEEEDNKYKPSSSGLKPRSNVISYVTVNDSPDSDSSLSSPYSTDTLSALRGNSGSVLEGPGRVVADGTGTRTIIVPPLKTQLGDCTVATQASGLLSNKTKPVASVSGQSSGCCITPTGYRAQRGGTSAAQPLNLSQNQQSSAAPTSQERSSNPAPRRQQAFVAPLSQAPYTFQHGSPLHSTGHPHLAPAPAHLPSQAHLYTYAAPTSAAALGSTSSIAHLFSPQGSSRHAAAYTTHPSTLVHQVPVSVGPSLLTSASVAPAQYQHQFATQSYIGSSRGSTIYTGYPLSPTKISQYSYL
Test [17] deals with Serine/threonine-protein kinase 3 (Homo sapiens) (UniProt Q13188). Put plainly: Inhibition of recombinant full length GST-tagged human MST2 expressed in baculovirus at 1 uM by FRET assay relative to control. A digest of the protocol: as §1
Serine/threonine-protein kinase 3 (Homo sapiens), sequence (Q13188 whole entry): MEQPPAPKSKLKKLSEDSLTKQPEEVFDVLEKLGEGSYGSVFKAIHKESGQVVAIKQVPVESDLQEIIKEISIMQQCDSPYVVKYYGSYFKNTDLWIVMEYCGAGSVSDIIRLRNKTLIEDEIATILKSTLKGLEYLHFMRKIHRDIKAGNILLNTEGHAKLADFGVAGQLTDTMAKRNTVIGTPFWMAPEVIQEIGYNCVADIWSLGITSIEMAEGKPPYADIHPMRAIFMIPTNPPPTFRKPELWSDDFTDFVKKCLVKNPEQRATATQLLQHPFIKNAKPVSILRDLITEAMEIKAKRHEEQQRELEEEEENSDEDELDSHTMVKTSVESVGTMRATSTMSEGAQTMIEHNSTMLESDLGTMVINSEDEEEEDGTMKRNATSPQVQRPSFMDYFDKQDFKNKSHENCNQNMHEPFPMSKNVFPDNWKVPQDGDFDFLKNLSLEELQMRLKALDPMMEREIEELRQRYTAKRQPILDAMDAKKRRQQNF
Test [18] has as its target Mitogen-activated protein kinase kinase kinase 2 (Homo sapiens) (UniProt Q9Y2U5). The test can be described thus: Inhibition of recombinant full length GST-tagged human MEKK2 expressed in baculovirus expression system at 1 uM by FRET assay relative to control. In a few lines: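 Part of a 220-kinase panel run at a single concentration of 1 μM. Z′-LYTE format: phosphorylation of a labelled peptide read by FRET. Values reported as percent inhibition.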

The structures appear in SMILES notation.

Broadly, the Kd is the constant that tells how readily two partners part at equilibrium. What is called inhibition is the drop in the measured response relative to a control, in per cent.

Mitogen-activated protein kinase kinase kinase 20 (Homo sapiens), sequence (Q9NYL2 2-800 limits assumed): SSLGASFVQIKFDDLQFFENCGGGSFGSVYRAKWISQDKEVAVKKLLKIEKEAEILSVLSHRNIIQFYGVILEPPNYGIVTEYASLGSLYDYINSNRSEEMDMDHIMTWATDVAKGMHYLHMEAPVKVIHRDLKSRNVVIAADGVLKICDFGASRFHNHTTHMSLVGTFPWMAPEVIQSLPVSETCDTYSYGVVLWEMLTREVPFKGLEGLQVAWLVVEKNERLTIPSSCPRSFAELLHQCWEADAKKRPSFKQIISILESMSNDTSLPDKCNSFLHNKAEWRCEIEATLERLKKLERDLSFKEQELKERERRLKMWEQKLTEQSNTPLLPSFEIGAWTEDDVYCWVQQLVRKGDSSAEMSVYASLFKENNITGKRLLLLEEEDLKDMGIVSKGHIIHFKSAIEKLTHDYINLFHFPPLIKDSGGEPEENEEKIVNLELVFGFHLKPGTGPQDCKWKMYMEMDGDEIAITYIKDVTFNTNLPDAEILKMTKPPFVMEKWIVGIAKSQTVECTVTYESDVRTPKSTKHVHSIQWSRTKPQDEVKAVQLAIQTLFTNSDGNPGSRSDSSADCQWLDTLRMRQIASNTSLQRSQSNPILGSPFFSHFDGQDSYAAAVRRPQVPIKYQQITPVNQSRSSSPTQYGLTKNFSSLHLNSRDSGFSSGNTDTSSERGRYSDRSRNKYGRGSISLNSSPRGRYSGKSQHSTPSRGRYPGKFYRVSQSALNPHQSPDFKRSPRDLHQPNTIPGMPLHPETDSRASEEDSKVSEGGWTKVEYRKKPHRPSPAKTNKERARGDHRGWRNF
Ribosomal protein S6 kinase alpha-3 (Homo sapiens), sequence (P51812 whole entry, the tested form may be a part): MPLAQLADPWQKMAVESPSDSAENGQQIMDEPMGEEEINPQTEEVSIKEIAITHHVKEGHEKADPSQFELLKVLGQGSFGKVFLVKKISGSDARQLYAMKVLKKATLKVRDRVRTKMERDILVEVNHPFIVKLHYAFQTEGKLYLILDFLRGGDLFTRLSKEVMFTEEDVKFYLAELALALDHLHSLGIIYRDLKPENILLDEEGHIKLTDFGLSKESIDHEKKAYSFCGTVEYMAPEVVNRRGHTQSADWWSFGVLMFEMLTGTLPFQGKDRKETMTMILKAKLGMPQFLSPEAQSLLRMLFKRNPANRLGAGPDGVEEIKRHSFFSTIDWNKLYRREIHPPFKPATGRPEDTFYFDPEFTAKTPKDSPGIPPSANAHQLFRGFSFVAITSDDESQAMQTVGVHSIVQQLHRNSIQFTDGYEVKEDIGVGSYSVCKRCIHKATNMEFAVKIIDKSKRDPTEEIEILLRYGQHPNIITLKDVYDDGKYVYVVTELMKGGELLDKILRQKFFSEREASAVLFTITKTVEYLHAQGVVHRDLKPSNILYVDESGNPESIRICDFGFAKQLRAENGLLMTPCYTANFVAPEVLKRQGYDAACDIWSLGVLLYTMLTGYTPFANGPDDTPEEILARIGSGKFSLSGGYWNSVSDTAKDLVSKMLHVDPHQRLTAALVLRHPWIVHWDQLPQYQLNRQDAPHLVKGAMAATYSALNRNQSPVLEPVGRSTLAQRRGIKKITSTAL
Substance-P receptor (Homo sapiens), sequence (P25103 whole entry, the tested form may be a part): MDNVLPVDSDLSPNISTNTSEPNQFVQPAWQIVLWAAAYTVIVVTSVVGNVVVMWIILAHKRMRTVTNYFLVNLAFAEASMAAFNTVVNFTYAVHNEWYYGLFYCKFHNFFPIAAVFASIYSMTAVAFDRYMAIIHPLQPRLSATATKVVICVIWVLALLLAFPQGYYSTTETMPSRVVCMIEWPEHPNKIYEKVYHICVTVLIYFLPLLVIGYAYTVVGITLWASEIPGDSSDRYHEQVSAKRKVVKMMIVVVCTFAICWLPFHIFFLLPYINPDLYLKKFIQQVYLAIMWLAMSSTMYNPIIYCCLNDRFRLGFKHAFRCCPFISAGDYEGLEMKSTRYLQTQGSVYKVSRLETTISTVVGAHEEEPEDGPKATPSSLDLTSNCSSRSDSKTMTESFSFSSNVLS

In test [1], `CC(C)n1nc(-c2cnc(N)c(OC(F)(F)F)c2)cc1[C@H]1[C@@H]2CN(C3COC3)C[C@@H]21` registered a Kd of 11 nM. Moreover, the inhibition in test [2] is 2.5%; in [3] it was 2.5%; in test [5], -5.1%; in test [6], 1.3%; in test [7], -1.8%; in [8], 9.9%. In addition, the inhibition in [9] was determined as 7.8%; in test [10], 2.8%; in test [11], 2.7%; in test [12], 0.9%; in test [14] it was 44.3%; in test [15], 40.7%. Further, the inhibition came out at 8.6% in test [16], 10.1% in test [17] and 0.5% in test [18]. The Activity in [4] and in [13] was greater than 50% throughout.

`Nc1ncc(-c2cc([C@H]3[C@@H]4CN(C5COC5)C[C@@H]43)n(CC3CC3)n2)cc1C(F)(F)F`: in test [1], the Kd amounted to 5.1 nM. In addition, the inhibition was 5.3% in [2]; 1.4% in test [3]; 14% in [5]; 0.3% in test [6]; -9.3% in test [7]; 19.9% in test [8]. For the same molecule, the inhibition is 14.1% in [9]; 2% in [10]; 0.3% in test [11]; -0.7% in [12]; 38.8% in [14]; 57.4% in test [15]. In addition, the inhibition in test [16] is 3.8%; in [17], 0%; in test [18], 4%. Further, the Activity in test [4] and in test [13] was greater than 50% in each case.
